Experimental data reported in ChEMBL document CHEMBL1129970, “Biologically active conformer of the effector region of human C5a and modulatory effects of N-terminal receptor binding determinants on activity” (J Med Chem, 1997).
Peptide text beside a SMILES is read from it.

Key:
[1] = Selectivity of peptide was determined from antilog[pD2(fetal artery)-pD2 (PMN enzyme release)] (n=8); type: functional
Outline: (§1)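 Selectivity = antilog[pD2(fetal artery) − pD2(PMN β-glucuronidase release)]. pD2 values come from full dose–response curves in each assay, each generated alongside C5a.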

Homo sapiens [2] = organism: Homo sapiens; experiment: Relative potency of peptide to stimulate beta-glucuronidase release from human polymorphonuclear cells (PMN) (n=4); type: functional
Outline: (§2)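 Human PMNs pretreated with cytochalasin B (5 μg/mL, 10 min, 37 °C), then 10⁶ cells stimulated for 60 min at 37 °C. β-Glucuronidase in the supernatant is assayed with 0.01 M p-nitrophenyl β-D-glucuronide (0.1 M acetate, pH 4, 18 h) in triplicate. Reaction stopped with glycine pH 10 and read at 415 nm. pD2 is taken from dose–response curves against the C5a EC50. Efficacy is given relative to C5a maximum (100%).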

Homo sapiens [3] = organism: Homo sapiens; experiment: Tested for the ability to stimulate beta-glucuronidase release from human polymorphonuclear cells (PMN) (n=4); type: functional; outline: as §2
Homo sapiens [4] = organism: Homo sapiens; experiment: Log potency ratio [pD2(C5a)-pD2(peptide)] was determined in human polymorphonuclear cells (PMN) (n=4); type: functional; outline: as §2
Homo sapiens [5] = organism: Homo sapiens; experiment: Log potency ratio [pD2(C5a)-pD2(peptide)] was determined in human fetal artery; type: functional
Outline: (§3)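 Human fetal artery smooth muscle contraction; full dose–response curves for recombinant human C5a or each peptide in the same tissue preparation. EC50 is the concentration giving 50% of the maximal response, read relative to the C5a maximum. pD2 = −log EC50 (M), averaged per peptide ± SE. Log potency ratio pD2(C5a) − pD2(peptide) is computed within each experiment. Relative potency = antilog(−Δ) × 100.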

Homo sapiens [6] = organism: Homo sapiens; experiment: Spasmogenic activity was measured by the ability to induce smooth muscle contraction in human fetal artery; type: functional, Muscle tissue; outline: as §3
Homo sapiens [7] = organism: Homo sapiens; experiment: Relative potency of peptide for human fetal artery was determined; type: functional; outline: as §3
Homo sapiens [8] = organism: Homo sapiens; experiment: Maximum efficacy relative to C5a (100%) for human polymorphonuclear cells (PMN) was determined (n=4); type: functional; outline: as §2
Homo sapiens [9] = organism: Homo sapiens; experiment: Effective concentration to stimulate beta-glucuronidase release from human polymorphonuclear cells (PMN) (n=6); type: functional; outline: as §2
Homo sapiens [10] = organism: Homo sapiens; experiment: Log potency ratio [log IC50(C5a)-log IC50(peptide)] was determined in human polymorphonuclear cells (PMN) (n=3); type: functional
Outline: (§4)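 Competition binding on freshly isolated intact human PMNs (0.25 × 10⁶) with 20 pM [¹²⁵I]C5a plus unlabeled C5a or peptide. Buffer is 50 mM HEPES, 1 mM CaCl₂, 5 mM MgCl₂, 0.5% BSA. Incubation 60 min at 4 °C, then filtration, ice-cold washes and gamma counting, triplicates. Nonspecific binding defined with 1 mM peptide or 100 nM C5a. Relative affinity = antilog[−(log IC50 C5a − log IC50 peptide)] × 100. The potency/binding ratio is EC50 divided by the binding IC50.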

Homo sapiens [11] = organism: Homo sapiens; experiment: Effective concentration to induce smooth muscle contraction in human fetal artery; type: functional; conditions: Muscle tissue; outline: as §3
Homo sapiens [12] = organism: Homo sapiens; experiment: Tested for the ability to stimulate beta-glucuronidase release from human polymorphonuclear cells (PMN) (n=6); type: functional; outline: as §2
Homo sapiens [13] = organism: Homo sapiens; experiment: Tested for inhibition of binding of [125I]C5a to intact human polymorphonuclear cells (PMN) (n=3); type: functional; outline: as §4
Homo sapiens [14] = organism: Homo sapiens; experiment: Maximum efficacy relative to C5a (100%) for human polymorphonuclear cells (PMN) was determined (n=6); type: functional; outline: as §2
Homo sapiens [15] = organism: Homo sapiens; experiment: Relative affinity for PMN receptor (n=3); type: functional; outline: as §4
Homo sapiens [16] = organism: Homo sapiens; experiment: Log potency ratio [pD2(C5a)-pD2(peptide)] was determined in human polymorphonuclear cells (PMN) (n=6); type: functional; outline: as §2
Homo sapiens [17] = organism: Homo sapiens; experiment: Relative potency of peptide to stimulate beta-glucuronidase release from human polymorphonuclear cells (PMN) (n=6); type: functional; outline: as §2
Homo sapiens [18] = organism: Homo sapiens; experiment: Selectivity of peptide was determined from antilog [pD2(fetal artery)-pD2 (PMN enzyme release)] (n=28); type: functional; outline: as §1
Homo sapiens [19] = organism: Homo sapiens; experiment: (§5) Ratio of concentration agonist potency (EC50) to concentration inhibiting [125I]C5a binding (n=3); type: functional; outline: as §4
Homo sapiens [20] = organism: Homo sapiens; experiment: Effective concentration to stimulate beta-glucuronidase release from human polymorphonuclear cells (PMN) (n=3); type: functional; outline: as §2
Homo sapiens [21] = organism: Homo sapiens; experiment: Selectivity of peptide was determined from antilog[pD2(fetal artery)-pD2 (PMN enzyme release)] (n=10); type: functional; outline: as §1
Homo sapiens [22] = organism: Homo sapiens; experiment: Log potency ratio [pD2(C5a)-pD2(peptide)] was determined for human polymorphonuclear cells (PMN) (n=4); type: functional; outline: as §2
[23] = Selectivity of peptide was determined from antilog[pD2(fetal artery)-pD2 (PMN enzyme release)] (n=12); type: functional; outline: as §1
Homo sapiens [24] = organism: Homo sapiens; experiment: Maximum efficacy relative to C5a (100%) for human polymorphonuclear cells (PMN) was determined (n=3); type: functional; outline: as §2
Homo sapiens [25] = organism: Homo sapiens; experiment: Tested for the ability to stimulate beta-glucuronidase release from human polymorphonuclear cells (PMN) (n=3); type: functional; outline: as §2
Homo sapiens [26] = organism: Homo sapiens; experiment: Log potency ratio [pD2(C5a)-pD2(peptide)] was determined in human polymorphonuclear cells (PMN) (n=3); type: functional; outline: as §2
Homo sapiens [27] = organism: Homo sapiens; experiment: Relative potency of peptide to stimulate beta-glucuronidase release from human polymorphonuclear cells (PMN) (n=3); type: functional; outline: as §2
[28] = Selectivity of peptide was determined from antilog[pD2(fetal artery)-pD2 (PMN enzyme release)] (n=7); type: functional; outline: as §1
[29] = as §5; outline: as §4
Homo sapiens [30] = organism: Homo sapiens; experiment: Effective concentration to stimulate beta-glucuronidase release from human polymorphonuclear cells (PMN) (n=5); type: functional; outline: as §2
Homo sapiens [31] = organism: Homo sapiens; experiment: Maximum efficacy relative to C5a (100%) for human polymorphonuclear cells (PMN) was determined (n=5); type: functional; outline: as §2
Homo sapiens [32] = organism: Homo sapiens; experiment: Tested for inhibition of binding of [125I]-C5a to intact human polymorphonuclear cells (PMN) (n=3); type: functional; outline: as §4
Homo sapiens [33] = organism: Homo sapiens; experiment: Log potency ratio [pD2(C5a)-pD2(peptide)] was determined in human polymorphonuclear cells (PMN) (n=5); type: functional; outline: as §2
Homo sapiens [34] = organism: Homo sapiens; experiment: Tested for the ability to stimulate beta-glucuronidase release from human polymorphonuclear cells (PMN) (n=5); type: functional; outline: as §2
Homo sapiens [35] = organism: Homo sapiens; experiment: Relative potency of peptide to stimulate beta-glucuronidase release from human polymorphonuclear cells (PMN) (n=5); type: functional; outline: as §2
[36] = Selectivity of peptide was determined from antilog[pD2(fetal artery)-pD2 (PMN enzyme release)] (n=35); type: functional; outline: as §1

SMILES | Potency (Homo sapiens [2]) | pD2 (Homo sapiens [3]) | Mean log concentration ratio (Homo sapiens [5]) | pD2 (Homo sapiens [6]) | Potency (Homo sapiens [7]) | C5a max (Homo sapiens [8]) | EC50 (Homo sapiens [11]) | C5a affinity (Homo sapiens [15]) | further results
CSCC[C@H](NC(=O)[C@@H]1CCCN1C(=O)[C@H](CCCCN)NC(=O)[C@H](Cc1ccccc1)NC(=O)[C@H](CO)NC(=O)[C@H](Cc1ccc(O)cc1)NC(C)=O)C(=O)N1CCC[C@H]1C(=O)N[C@@H](CC(C)C)C(=O)N[C@H](C)C(=O)N[C@@H](CCCN=C(N)N)C(=O)O | 0.4% | 5.03 | 0.74 | 6.98 | 9.6% | 148% | – | – | Selectivity [1]: 89; Mean log concentration ratio (Homo sapiens [4]): 2.44
CSCC[C@H](NC(=O)[C@H](CC(=O)O)NC(=O)[C@H](CCCCN)NC(=O)[C@H](Cc1ccccc1)NC(=O)[C@H](CO)NC(=O)[C@@H](N)Cc1ccc(O)cc1)C(=O)N1CCC[C@H]1C(=O)N[C@@H](CC(C)C)C(=O)N[C@H](C)C(=O)N[C@@H](CCCN=C(N)N)C(=O)O | – | – | 1.66 | 6.32 | 2.2% | – | 0.5 µM | 0.007% | EC50 (Homo sapiens [9]): 72 µM; Mean log concentration ratio (Homo sapiens [10]): 4.13; pD2 (Homo sapiens [12]): 4.14; IC50 (Homo sapiens [13]): 3.7 µM; C5a max (Homo sapiens [14]): 174%; Mean log concentration ratio (Homo sapiens [16]): 3.35; Potency (Homo sapiens [17]): 0.04%; Selectivity (Homo sapiens [18]): 151; Ratio (Homo sapiens [19]): 19
CSCC[C@H](NC(=O)[C@@H]1CCCN1C(=O)[C@H](CCCCN)NC(=O)[C@H](Cc1ccccc1)NC(=O)[C@H](CO)NC(=O)[C@H](Cc1ccc(O)cc1)NC(=O)CCCCCNC(=O)[C@@H](N)CCCCN)C(=O)N1CCC[C@H]1C(=O)N[C@@H](CC(C)C)C(=O)N[C@H](C)C(=O)N[C@@H](CCCN=C(N)N)C(=O)O [listing 1 of 2 here] | – | – | – | – | – | – | 0.09 µM | – | EC50 (Homo sapiens [20]): 4.3 µM
CSCC[C@H](NC(=O)[C@@H]1CCCN1C(=O)[C@H](CCCCN)NC(=O)[C@H](Cc1ccccc1)NC(=O)[C@H](CO)NC(=O)[C@H](Cc1ccc(O)cc1)NC(=O)CCCCCN)C(=O)N1CCC[C@H]1C(=O)N[C@@H](CC(C)C)C(=O)N[C@H](C)C(=O)N[C@@H](CCCN=C(N)N)C(=O)O | 1.2% | 5.51 | 0.79 | 7.16 | 16% | 180% | – | 0.005% | Mean log concentration ratio (Homo sapiens [10]): 4.33; Selectivity (Homo sapiens [21]): 45; Mean log concentration ratio (Homo sapiens [22]): 1.9; Ratio (Homo sapiens [19]): 0.6
CSCC[C@H](NC(=O)[C@@H]1CCCN1C(=O)[C@H](CCCCN)NC(=O)[C@H](Cc1ccccc1)NC(=O)[C@H](CO)NC(=O)[C@H](Cc1ccc(O)cc1)NC(=O)CCCCCNC(=O)[C@@H](N)CCCCN)C(=O)N1CCC[C@H]1C(=O)N[C@@H](CC(C)C)C(=O)N[C@H](C)C(=O)N[C@@H](CCCN=C(N)N)C(=O)O [listing 2 of 2 here] | – | – | 0.84 | 7.14 | 14% | – | – | – | Selectivity [23]: 59; C5a max (Homo sapiens [24]): 145%; pD2 (Homo sapiens [25]): 5.37; Mean log concentration ratio (Homo sapiens [26]): 1.93; Potency (Homo sapiens [27]): 1.2%
CSCC[C@H](NC(=O)[C@@H]1CCCN1C(=O)[C@H](CCCCN)NC(=O)[C@H](Cc1ccccc1)NC(=O)[C@H](CO)NC(=O)[C@H](Cc1ccc(O)cc1)NC(=O)CCCCCNC(=O)[C@H](Cc1c[nH]c2ccccc12)NC(=O)[C@@H](N)CC(=O)O)C(=O)N1CCC[C@H]1C(=O)N[C@@H](CC(C)C)C(=O)N[C@H](C)C(=O)N[C@@H](CCCN=C(N)N)C(=O)O | 0.5% | 5.14 | 0.91 | 6.96 | 8.5% | 173% | – | – | Mean log concentration ratio (Homo sapiens [4]): 2.3; Selectivity [28]: 66
CSCC[C@H](NC(=O)[C@H](CC(=O)O)NC(=O)[C@H](CCCCN)NC(=O)[C@H](Cc1ccccc1)NC(=O)[C@H](CO)NC(=O)[C@@H](N)Cc1ccc(O)cc1)C(=O)N[C@@H](CCC(N)=O)C(=O)N[C@@H](CC(C)C)C(=O)NCC(=O)N[C@@H](CCCN=C(N)N)C(=O)O (H-YSFKDMQLGR-OH) | – | – | 3 | 4.96 | 0.1% | – | 9.6 µM | 0.022% | Ratio [29]: 72; EC50 (Homo sapiens [30]): 92 µM; C5a max (Homo sapiens [31]): 87%; IC50 (Homo sapiens [32]): 1.3 µM; Mean log concentration ratio (Homo sapiens [33]): 3.42; pD2 (Homo sapiens [34]): 4.04; Potency (Homo sapiens [35]): 0.04%; Selectivity [36]: 8.3
